Only some compounds are listed: those with a hit (about 1.6% of all), similar ones and a draw of the others.
NOD2 RIPK2 PPI: inhibitors of human NOD2-RIPK2 interaction; O43353; inhibition, % at 4.98 µM; CHO BLA complementation NOD2-RIPK2, CCF4 ratio; 0.38% of 360,000 active; AID 624267; in the data active = inhibition above about 21%
ABHD5-PLIN5 inh: ABHD5-PLIN5 protein interaction inhibition; AID 602281; Split G. princeps luciferase complementation, luminescence, 4 h; Q00G26+Q8WTS1; inhibition, % at 4 µM; 0.78% of 360,000 active;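 active = inhibition above the mean inhibition across every tested compound plus 3 SD, cut at about 22% in these data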
Dynein transport: dynein cargo transport inhibition; 0.47% of 220,000 active; 3617.4 mouse cells, GR-EGFP nuclear translocation imaging; test concentration mostly 20 µM; stimulated with dexamethasone, 1 µM; hits give low values; z-score, hits read low;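 active = plate z-score of nuclear minus cytoplasmic receptor signal below a set negative limit, without overly bright fluorescence or cell loss, cut at about -3.5 in these data, passing the limit was not always enough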;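 also: z-score of nuclear minus cytoplasmic ring GR-EGFP intensity difference per well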
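medium = tetracycline-free induction medium containing charcoal-stripped FBS | probe or stimulus = dexamethasone, 1.0 µM final | timing = 48 h induction, then 1 h compound, then 30 min agonist, 37 °C | detection = automated 10x imaging of fixed Hoechst-stained cells | read-out basis = nuclear versus cytoplasmic GR-EGFP signal, averaged per well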
TLR4-MyD88 BLA: inhibitors of human TLR4-MyD88 binding; inhibition, % at 8.4 µM; HeLa CL3-4 TLR4/MyD88 BLA complementation, FRET ratio; 0.18% of 200,000 active; AID 861; O00206+Q99836; in the data active = inhibition above about 25%
TLR9-MyD88 inh: TLR9-MyD88 interaction inhibition; inhibition, % at 4.98 µM; CHO BLA complementation TLR9-MyD88, CCF4 FRET ratio; 0.21% of 340,000 active;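 active = inhibition above the mean over all tested compounds plus 3 SD, cut at about 21% in these data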
Beta2AR agonist: human beta-2 adrenergic receptor agonism by FAP. P07550. AID 504454. Am2.2-beta2AR cells, FAP receptor internalization, flow cytometry. response, % (concentration not given with the values). 0.43% of 340,000 active;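 active = response above a set limit, near 3 SD of response in nonfluorescent compounds, cut at about 42% in these data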
Hits are given with their value; n = inactive; x = no result shown.

SMILES	NOD2 RIPK2 PPI	ABHD5-PLIN5 inh	Dynein transport	TLR4-MyD88 BLA	TLR9-MyD88 inh	Beta2AR agonist
O=Cc1ccc(Sc2nnc(-c3ccccc3)o2)c([N+](=O)[O-])c1	n	n	n	n	n	n
CC(C)(C)S(=O)N1Cc2cc(C(=O)NCc3ccc4c(c3)OCO4)nc(-c3cccc(-c4cc5ccccc5o4)c3)c2[C@@H]1CCO (some centres not stated)	n	24	x	x	x	x
O=C(NCCc1ccccc1)c1ccc2nc(-c3ccco3)c(-c3ccco3)nc2c1	n	29.1	n	n	n	n
c1ccc(CCNc2ccnc3cc4ccccc4cc23)cc1	n	n	n	n	n	81
Cc1nc2oc(C(=O)c3ccc(Br)cc3)c(N)c2c2c1COC(C)(C)C2	n	n	n	n	n	n
C=C(C(=O)c1ccccc1)C(C)C(=C)C(=O)c1ccccc1	n	22.4	n	n	n	n
NC(C(=O)O)C1ON=C(Cl)C1O (configuration not stated)	n	n	x	x	n	n
CCCN1C/C(=C/c2cccc([N+](=O)[O-])c2)C(=O)/C(=C/c2cccc([N+](=O)[O-])c2)C1	n	n	-6.3	n	n	n
CCCCNc1c(-c2cccc(-c3ccc(OC)cc3)c2)nc2ccc(C)cn12	n	n	x	x	n	49.2
Cn1nc(C(=O)Nc2nc3ccccc3[nH]2)c2ccccc2c1=O	n	n	n	n	n	56
COCCn1c(-c2ccc(OC)cc2)nc2ccccc21	n	n	n	n	n	n
O=Cc1ccc2noc(-c3ccc(F)cc3)c2c1	n	n	n	n	n	46
COc1ccc(-c2oc(=O)c3cc(OC)c(OC)cc3c2-c2ccc3c(c2)OCO3)cc1	n	n	x	x	n	n
CCOC(=O)C1(C)CCN1C(=O)c1ccc(OC)c(F)c1 (configuration not stated)	n	n	x	x	x	x
C#CCOCCOCCOCCNc1nc(N2CCN(C(=O)CCCCCCCCCCNC(=O)[C@H]([C@@H](C)CC)n3cc(CCCCN=C(N)N)nn3)CC2)nc(N2CCN(C(=O)CCCCCCCCCCNC(=O)[C@H](CO)n3cc(CCCCCN)nn3)CC2)n1	31	47	x	x	35	52
COc1ccc(NC(=O)N2CCCCC2c2cccnc2)cc1 (configuration not stated)	n	n	n	n	n	n
COc1ccc(/C=C/C(=O)NC2=NCCS2)cc1OC	n	n	n	n	n	n
C#CCOCCOCCOCCNc1nc(N2CCN(C(=O)CCCCCCCCCCNC(=O)Cn3cc(CCCCCN)nn3)CC2)nc(N2CCN(C(=O)CCCCCCCCCCNC(=O)[C@@H](CCSC)n3cc(CCO)nn3)CC2)n1	n	57	x	x	n	75
CCCCCCNC(=O)O[C@H]1Cn2c(=O)n(CCCCCC)c(=O)n2[C@@H]2CN(S(=O)(=O)c3ccc(C)cc3)C[C@]12O	n	n	x	x	n	x
C#CCOCCOCCOCCNc1nc(N2CCN(C(=O)CCCCCCCCCCNC(=O)Cn3cc(CCCCCN)nn3)CC2)nc(N2CCN(C(=O)CCCCCCCCCCNC(=O)[C@H]([C@@H](C)CC)n3cc(CCCCN=C(N)N)nn3)CC2)n1	35	58	x	x	40	n
CCOC(=O)c1ccc(N2C(=O)CC(Sc3nnc(C)s3)C2=O)cc1 (configuration not stated)	n	n	-3.5	n	n	n
O=c1[nH]c(NNC(=S)NC2CCCCC2)nc2c1C1(CCCC1)Cc1ccccc1-2	n	n	n	x	n	68.3
COC1=CC(=O)c2c(ccc3ncnc(N)c23)C1=O	n	55	x	x	n	n
CCOc1ccc(/C=C2\SC(N3CCc4ccccc4C3)=NC2=O)cc1	n	n	n	n	n	67.7
CC(C)(C)c1nn(-c2ccccc2)c2[nH]c(=O)c(C=O)cc12	n	n	x	x	n	55
SMILES	NOD2 RIPK2 PPI	ABHD5-PLIN5 inh	Dynein transport	TLR4-MyD88 BLA	TLR9-MyD88 inh	Beta2AR agonist
O=C(Nc1nc(-c2ccco2)c(-c2ccco2)s1)c1c(F)cccc1Cl	n	33	x	x	n	n
COC(=O)C1=CN(c2ccc(Oc3ccccc3)cc2)C(N)=C(C#N)C1c1ccccc1 (configuration not stated)	n	n	x	x	x	x
COc1cc(/C=C/c2[nH]c(=O)[nH]c(=O)c2[N+](=O)[O-])cc(OC)c1O	n	n	x	x	n	n
CCCCCCCCCCOC(=O)Cn1c(COc2ccc(Cl)cc2)[n+](C)c2ccccc21	n	n	x	x	n	n
CN(C(=O)c1ccc(NC(=O)C2CCCN(C(=O)OC(C)(C)C)C2)cc1)C1CC1 (configuration not stated)	n	n	x	x	n	n
COc1ccc(C/C(C)=N/NC(=S)Nc2ccc(Cl)cc2)cc1	n	n	n	x	n	58
COC(=O)c1cc(COC(=O)CNC(=O)c2ccc(Br)cc2)oc1C	n	n	x	x	n	n
CN(C)Cc1ncccc1Oc1nc2cc(-c3cccc(Cl)c3)sc2c(=O)n1C	n	n	x	x	x	x
CC(C)(C)c1nn(-c2ccccc2)c2nc(Cl)c(C=O)cc12	n	n	n	n	n	n
Cc1ccc(CNC(=O)C2(C)CCN2C(=O)Cc2ccc(C(C)(C)C)cc2)cc1 (configuration not stated)	n	n	x	x	x	x
O=C(c1ccccc1)c1ccc2nc(-c3ccco3)c(-c3ccco3)nc2c1	n	28.6	n	n	n	n
CCCCn1c(N)c(N(CC)C(=O)c2ccc(Cl)c(Cl)c2)c(=O)[nH]c1=O	n	n	x	x	n	n
CC(=O)Nc1ccc(S(=O)(=O)N2CCCC3CCCCC32)cc1 (configuration not stated)	n	n	x	x	n	n
CNc1nc(Cl)nc2ncn(C)c12	n	n	x	x	n	n
N#Cc1cc(Sc2ccccn2)c(Sc2ccccn2)cc1C#N	n	n	n	n	n	58
O=[N+]([O-])c1c(Nc2ccccn2)cc(Cl)c2nonc12	n	n	n	x	n	63
Cc1cc(Br)c2c(c1)[C@](O)(c1cn(C)c3ccccc13)C(=O)N2C	n	n	x	x	x	x
CCOc1ccc(-n2c(N)c(C(=O)NCc3ccco3)c3nc4ccccc4nc32)cc1	n	33	n	n	n	n
CCNC(=S)N=Nc1c(O)n(Cc2ccc(Cl)cc2)c2ccccc12	n	n	n	n	n	n
Nc1nc(-c2ccccc2)c(N=Nc2cccc3ccccc23)s1	n	22.8	n	n	n	n
Cc1ccc(C2/C(=C(/O)c3ccc(Br)cc3)C(=O)C(=O)N2Cc2ccco2)o1 (configuration not stated)	n	22.9	n	n	n	n
Cc1ccc2cc(CN(CCCN(C)C)C(=S)NCc3ccccc3)c(=O)[nH]c2c1C	n	23	n	n	n	n
O=C(C#Cc1ccccc1)c1ccc([N+](=O)[O-])cc1	n	n	n	n	n	68.8
CCCn1c(=N)n(CC(=O)c2ccc([N+](=O)[O-])cc2)c2ccccc21	n	n	n	n	n	n
CCOC(=O)c1cn[nH]c1NC(=S)Nc1ccc(OC)cc1	n	n	n	x	n	n
COc1cc2c(cc1NC(=O)CN1C(=O)NC3(CCc4ccccc43)C1=O)oc1ccccc12 (configuration not stated)	n	34.6	n	n	n	n
O=C(O)CCc1ccc(-c2cccs2)o1	n	70	n	n	n	n
